Test results: paper PMC6233868 (Journal of nuclear medicine : official publication, Society …, 2016)
Entries after “also recorded” stand apart in the source; their conditions may differ. Read-outs that look alike come from different tables or passages of the source.

Key:
[1] = molecular target: T1, hNIS (Homo sapiens, UniProt Q92911); type: cell-based
T1 sequence (Q92911 1-643): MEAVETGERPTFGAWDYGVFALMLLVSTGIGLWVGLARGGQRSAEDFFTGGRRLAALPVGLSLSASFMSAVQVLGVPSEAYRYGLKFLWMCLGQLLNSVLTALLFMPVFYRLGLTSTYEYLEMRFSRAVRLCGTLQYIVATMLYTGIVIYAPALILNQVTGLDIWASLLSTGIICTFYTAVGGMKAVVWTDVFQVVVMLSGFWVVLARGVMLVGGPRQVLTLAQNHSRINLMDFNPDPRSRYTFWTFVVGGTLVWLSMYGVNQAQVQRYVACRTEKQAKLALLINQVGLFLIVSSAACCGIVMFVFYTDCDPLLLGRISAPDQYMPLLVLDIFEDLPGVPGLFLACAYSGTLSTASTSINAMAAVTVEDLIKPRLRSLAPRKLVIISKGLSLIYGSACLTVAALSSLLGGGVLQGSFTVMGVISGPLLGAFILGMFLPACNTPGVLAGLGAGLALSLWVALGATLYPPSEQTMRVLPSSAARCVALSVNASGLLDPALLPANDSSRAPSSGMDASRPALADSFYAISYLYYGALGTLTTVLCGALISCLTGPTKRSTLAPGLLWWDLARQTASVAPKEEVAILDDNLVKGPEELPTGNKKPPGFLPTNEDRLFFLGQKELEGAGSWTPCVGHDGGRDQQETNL

[2] = system: NIS; details: read-out: IC50 for inhibition of [124I]I- uptake; cited from earlier work
[3] = molecular target: T1, hNIS; type: cell-based; details: read-out: IC50, inhibition of [18F]SO3F- uptake; HCT116-C19 cells
[4] = system: mouse thyroid; details: in vivo; cited from earlier work
[5] = molecular target: T1, hNIS; type: cell-based; remark: listed apart in the source
[6] = system: HCT116 cells; test: [18F]SO3F- uptake in hNIS-negative parental HCT116 cells; type: cell-based, human; details: presence or absence of NaClO4
[7] = ex vivo biodistribution in Balb/c mice; set-up: species or system mouse; details: 2.25 h post-injection
Summary of the method: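 Female Balb/c mice (4-8 weeks) were pretreated 1 h before the radiotracer with NaClO4 (250 mg/kg i.p. in 0.9% NaCl) or with a saline sham. After the 2 h PET scan, mice were culled by cervical dislocation at 2.25 h post-injection. Thyroid was dissected under a microscope. Tissues were weighed and gamma-counted, giving %ID/g; n = 3, SD.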

[8] = PET/CT imaging biodistribution in Balb/c mice; type: in vivo, mouse
Summary of the method: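 Female Balb/c mice (4-8 weeks) received NaClO4 (250 mg/kg i.p. in 0.9% NaCl) or an equal volume of saline 1 h before scanning. Dynamic PET ran for 2 h from <1 min after radiotracer injection, followed by CT. Data were corrected and binned into 5 min then 30 min frames. Manual ROIs were drawn at a 10% max-count threshold and reported as %ID (whole body minus tail) and %ID/g.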

[9] = stability of formulated tracer; type: physicochemical
[10] = human serum stability by TLC
[11] = read-out: IC50, inhibition of [99mTc]TcO4- uptake via hNIS
[12] = read-out: IC50, inhibition of anion uptake via hNIS
[13] = normal mice, PET time-activity curves

## [O]=[Tc](=[O])(=[O])[OH] [TcO4^-, pertechnetate]
[1]; [11]
  IC50: 70 nM

## [O-][Cl+3]([O-])([O-])O [ClO4^-, perchlorate]
[2]
  IC50: 100 nM

## O=S(=O)(O)F [SO3F^-, fluorosulfate]
[3]
  IC50: 1600 nM
[1]; [11]
  IC50: 550 to 560 nM
[1]; [12]
  IC50: 560 nM
[4]
  inhibition of radioiodide uptake in mouse thyroid: inhibit radioiodide uptake

## I [I^-, iodide]
[1]; [11]
  IC50: 2700 to 4700 nM
[1]; [12]
  IC50: > 2700 nM

## F[B-](F)(F)F [BF4^-, tetrafluoroborate]
[1]; [11]
  IC50: 290 to 4500 nM

## O=S(=O)(O)F [[^18F]SO3F^-] [[^18F]Fluorosulfate]
[5]
  uptake of radiotracer in HCT116-C19 cells: Specific, blockable hNIS-mediated uptake; also recorded: Significant uptake
  uptake of radiotracer in HCT116-C19 cells with NaClO4: blocked
[6]
  uptake of radiotracer in parental HCT116 cells: No uptake; also recorded: absent
[7]
  bladder radioactivity (ex vivo): 15 ± 14 %ID/g
  bone uptake (ex vivo): 17 ± 3 %ID/g
[7]; mice administered NaClO4
  bone uptake (ex vivo) with perchlorate: not blocked
  salivary gland uptake (ex vivo) with NaClO4: 2.6 ± 1.7 %ID/g
  stomach uptake (ex vivo) with NaClO4: 3.0 ± 1.7 %ID/g
  thyroid uptake (ex vivo) with NaClO4: 4.3 ± 4.6 %ID/g
[7]; without NaClO4
  salivary gland uptake (ex vivo): 18 ± 4 %ID/g
  stomach uptake (ex vivo): 59 ± 10 %ID/g
  thyroid uptake (ex vivo): 144 ± 71 %ID/g
[8]; 30 min
  bone %ID/g relative to that in thyroid: < 1%
[8]; PET, normal mice
  time of maximum thyroid uptake: 30 min
[8]; normal mice, 30 min
  salivary gland uptake (PET): 32 ± 9 %ID/g
  thyroid uptake (PET): 563 ± 140 %ID/g
[8]; normal mice, 60 min
  bone uptake (PET): 3 ± 1 %ID/g
[8]; normal mice, 90 min
  stomach uptake (PET): 68 ± 21 %ID/g
[8]; [13]
  time at which stomach uptake reaches a plateau: around 90 min
  time at which thyroid and salivary gland uptake reaches a plateau: 30 to 45 min
[9]; formulated tracer, room temperature, 4 h, IC and TLC
  RCP after standing: > 95%
[9]; pH 3.0, 4 h
  RCP under acidic conditions: similarly constant
[10]; 4 h, TLC of supernatant after ethanol protein precipitation
  RCP after incubation with human serum: > 95%
[10]; human serum, ethanol precipitation
  radioactivity associated with the protein pellet: no significant radioactivity
